From PubChem BioAssay
Sampled rows, rich in hits. Any-hit rate of the full collection: about 4.6%.
TAAR1 ag = agonists of human TAAR1. actives 0.99% (n = 360,000). AID 624467. CHO RD-HGA16 TAAR1, Fluo-8 calcium fluorescence; vehicle wells 0%, saturating PEA agonist 100%. activation, % at 3 µM;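 active = activation above the mean activation of all test compounds in the run plus 3 SD, cut at about 38% in these data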
Target sequence (Q96RJ0 whole entry, looked up): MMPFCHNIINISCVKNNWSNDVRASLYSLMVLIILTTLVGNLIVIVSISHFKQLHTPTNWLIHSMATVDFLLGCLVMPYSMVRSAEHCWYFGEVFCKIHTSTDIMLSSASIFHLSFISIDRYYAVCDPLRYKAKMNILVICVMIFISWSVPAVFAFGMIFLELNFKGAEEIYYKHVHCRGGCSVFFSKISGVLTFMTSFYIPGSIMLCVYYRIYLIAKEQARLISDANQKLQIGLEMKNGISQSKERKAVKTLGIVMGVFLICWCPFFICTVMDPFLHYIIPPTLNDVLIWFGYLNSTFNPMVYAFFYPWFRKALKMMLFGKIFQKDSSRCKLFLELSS
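System: CHO RD-HGA16 cells carrying human TAAR1 plus Gα16; Incubation: 17-24 h seeding, 75 min 37 °C dye, 30 min RT; Measured by: Fluo-8 fluorescence, 5 s baseline then 140 s kinetic read; Control set: DMSO and PEA EC100; Replication: single well for each compound.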
OX1R antag-1 = human HCRTR1 antagonism. O43613. CHO/OX1R cells, Fluo-8 calcium fluorescence, orexin A. inhibition, % at 5 µM. actives 0.43% (n = 330,000). AID 434989;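 active = inhibition above its plate's threshold, mean inhibition of all tested compounds on the plate plus 3 SD, cut at about 37% in these data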;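 note: 0% = orexin A challenge wells and 100% = SB-334867-A antagonist wells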
OX1R antag-2 = antagonists of human orexin 1 receptor (OX1R); O43613; OX1R-expressing cells, FRET antagonist read-out; inhibition, % at 6.6 µM; actives 1.8% (n = 330,000); AID 485270; in the data active = inhibition mostly above about 38%, no sharp cut-off; inactive = mostly below about 40%;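 note: 0% = agonist challenge alone and 100% = reference antagonist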
CHO parental Ca = counter-screen: ATP calcium response change in parental CHO cells. parental CHO-K1, ATP-induced calcium, Fluo-8 fluorescence. inhibition, % at 5.6 µM. actives 0.63% (n = 330,000). AID 463079;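 active = inhibition above that plate's mean sample inhibition plus 3 SD, cut at about 26% in these data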;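 note: 0% = ATP-challenged DMSO wells and 100% = DMSO wells without ATP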
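Material – parental CHO cells · Reagent – ATP stimulus · Compound – single nominal dose of 5.6 µM per compound · Detection – Fluo-8 fluorescence · Read-out basis – percent inhibition of calcium signal · Controls – ATP-challenged DMSO wells low, unchallenged DMSO wells high · Repeats – no replicates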
TAAR1 antag = human TAAR1 antagonism; actives 1.5% (n = 360,000); inhibition, % at 3 µM; Q96RJ0; AID 624466; CHO RD-HGA16 TAAR1, Fluo-8 calcium fluorescence, antagonist;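 active = inhibition above a per-plate cutoff, the mean inhibition of test compounds on that plate plus 3 SD, cut at about 49% in these data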;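 note: 0% = DMSO plus EC80 beta-PEA response and 100% = DMSO alone without agonist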
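Test system – hTAAR1-expressing CHO RD-HGA16 cells, Gα16-coupled · Also added – β-PEA at EC80 concentration, post-compound challenge · Compound – 3 µM, single point · Incubation – dye loading 75 min at 37 °C, then 30 min room temperature · Measured by – Fluo-8 intracellular calcium dye fluorescence, real-time kinetic reads · Benchmarks – vehicle and agonist controls · Replicates – singlicate, one well per test compound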
GPR7 antagonist = human neuropeptides B/W receptor 1 antagonism; P48145; GPR7-expressing cells, fluorescence antagonist assay; inhibition, % at 4.4 µM; actives 1.1% (n = 290,000); AID 1861; in the data active = inhibition above about 16%, passing the limit was not always enough;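 note: cells stimulated with the agonist NPW; 0% = agonist with vehicle and 100% = vehicle without agonist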
Target sequence (P48145 whole entry, looked up): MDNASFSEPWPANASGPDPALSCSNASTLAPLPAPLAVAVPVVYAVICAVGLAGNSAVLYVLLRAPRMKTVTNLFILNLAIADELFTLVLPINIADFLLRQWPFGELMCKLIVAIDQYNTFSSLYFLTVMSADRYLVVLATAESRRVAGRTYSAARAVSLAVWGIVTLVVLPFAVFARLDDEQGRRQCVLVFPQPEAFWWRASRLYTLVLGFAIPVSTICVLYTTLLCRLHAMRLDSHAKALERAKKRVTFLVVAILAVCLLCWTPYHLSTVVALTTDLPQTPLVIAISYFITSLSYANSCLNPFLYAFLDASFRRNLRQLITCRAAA
* hit, by the source's call; nt = no result shown.

SMILES | TAAR1 ag | OX1R antag-1 | OX1R antag-2 | CHO parental Ca | TAAR1 antag | GPR7 antagonist
Cc1ccc(NC(=O)Cn2sc3nc(C)cc(C)c3c2=O)c(Cl)c1 | 25 | 25 | 4 | 46* | -11 | -16
Cc1ccc(-c2nn(-c3ccccc3)cc2/C=C/C(=O)Nc2nccs2)cc1 | 40* | -1 | 7 | -5 | 46 | -5
O=C(Nc1ccc(OC(F)(F)F)cc1)C1CCCN(C(=O)c2ccc(Cl)cc2)C1 (centres undefined) | 2 | 20 | 20 | -19 | 27 | nt
CC(C)(C)NC(=O)CN(Cc1cccs1)C(=O)C1COc2ccccc2O1 (centres undefined) | 4 | -35 | 12 | -10 | 12 | -1
CC(=O)c1cccc(NS(=O)(=O)c2ccc(N/C=C\C(=O)c3ccc(C)cc3)cc2)c1 | 6 | 49* | 53 | 47* | 19 | 7
O=[N+]([O-])c1ccccc1Sc1nccn1Cc1ccccc1 | -2 | -22 | 27 | -15 | 10 | 8
Cc1occc1C(=O)N/N=C/c1cccc2ccccc12 | -2 | -30 | 24 | -22 | 3 | 2
Cc1cc(C)c2nc(SCC(=O)NCC3CCCO3)c(C#N)cc2c1 (centres undefined) | 13 | -8 | 19 | -6 | -16 | -9
Cc1nn(Cc2c(Cl)cccc2Cl)c(C)c1NC(=O)c1cc(C(C)C)on1 | 0 | 89* | 6 | 91* | -10 | -5
O=C(/C=C/c1ccccc1)NC(NC(=S)Nc1ccc(Cl)cc1)C(Cl)(Cl)Cl (centres undefined) | 8 | 16 | 75 | 4 | 0 | 3
CN1CCCN(C(=O)CNC(=O)c2ccccc2Br)CC1 | 4 | 14 | 15 | -18 | -12 | nt
CCCCC/C=C/C1=CC(=O)C[C@H](c2ccc(OC)c(OC)c2)C1 | 2 | -19 | 9 | -28 | 8 | nt
Cc1c(Cl)cccc1NC(=O)Cn1nc(C)n2cccc2c1=O | -1 | -18 | -2 | -11 | -8 | -3
CCOC(=O)c1nn(-c2ccccc2)c(=O)c2c(NC(C)=O)scc12 | 14 | -5 | 11 | 4 | 0 | 1
COc1cccc(CNC(=O)c2ccc(Cl)c(NC3=NC4CS(=O)(=O)CC4S3)c2)c1 (centres undefined) | 2 | 0 | 1 | -9 | -19 | -15
CCOCCCNC(=O)C1CCC(CNS(=O)(=O)c2cccc3nsnc23)CC1 (centres undefined) | 7 | -12 | 53* | -7 | 7 | -7
Cn1cccc1CN1CCC[C@]2(N[C@H](c3ccc(C(F)(F)F)cc3)[C@@H]3C(=O)N(Cc4ccccc4)C(=O)[C@@H]32)C1=O | -2 | nt | nt | nt | -1 | nt
CC(CSC(=O)c1ccccc1)C(=O)N1c2ccccc2CC1C(=O)O (centres undefined) | 0 | nt | nt | nt | -21 | nt
O=C(/C=C/c1ccco1)Nc1ccc2nn(-c3ccccc3)nc2c1 | 0 | 18 | 77* | 6 | -2 | 3
CCCOC1CCCN(C(=O)c2ccc(OC3CCN(Cc4ccccn4)CC3)cc2)C1 (centres undefined) | 1 | -20 | 26 | -9 | -19 | -9
CC1CCCN(CCCNC(=O)C2CCC(CNS(=O)(=O)c3cccc4nsnc34)CC2)C1 (centres undefined) | nt | 1 | 48* | -7 | nt | -6
C#CCn1c(=NC(=O)c2cccs2)sc2cccc(OC)c21 | 0 | -41 | 66* | 12 | 14 | -1
CCOC(=O)c1cc(-c2cccc([N+](=O)[O-])c2)on1 | -1 | 11 | 26 | 19 | -12 | -17
O=C(NCc1ccccn1)c1ccc(OC2CCN(Cc3ccc(F)cc3F)CC2)cc1 | 3 | -9 | 14 | -16 | -5 | -27
[O-][n+]1cccc2c(Br)cc(Br)c(O)c21 | 6 | 13 | 44 | 30* | 4 | -9
SMILES | TAAR1 ag | OX1R antag-1 | OX1R antag-2 | CHO parental Ca | TAAR1 antag | GPR7 antagonist
CCCCN(C(=O)Cn1nnc2ccccc21)C(C(=O)NCCOC)c1ccccc1 (centres undefined) | 2 | -36 | 18 | -13 | -14 | 19*
Cc1cccc(NNC(=S)Nc2c(C)cccc2C)c1 | -4 | -15 | 8 | -12 | -7 | -11
COCc1c(C(=O)NCCOc2ccc(Cl)cc2)oc2ccccc12 | 11 | -8 | 34* | -24 | 3 | nt
Cc1ccc(C(=O)N2CCCC(C(=O)Nc3cccc(-c4ccc(F)cc4)c3)C2)cn1 (centres undefined) | 2 | -49 | 9 | -40 | -5 | 12
COc1cccc(CNC(=O)CSCC(=O)Nc2cc(C)on2)c1 | 1 | -7 | 12 | -5 | -15 | nt
O=C1c2ccccc2C(=O)c2c1ccc1c(=O)n(-c3ccccc3)[nH]c21 | -2 | -18 | 23 | -6 | 2 | -6
COc1cc(OC)c2c(=O)cc(-c3ccccc3)oc2c1 | 1 | -30 | 44* | -16 | 9 | -25
Cc1cc(=O)oc2cc(OC(=O)CCCCCN3C(=O)c4ccccc4C3=O)ccc12 | 5 | -3 | 15 | -1 | 15 | -10
Cc1ccc(Nc2nc(-c3cccnc3)cs2)cc1C | 3 | -39 | 58* | -32 | -7 | -13
CCCCCc1nc2sc3c(c2c(=O)n1NC(=O)c1ccc([N+](=O)[O-])cc1)CC(C)(C)OC3 | 7 | -30 | 53* | 0 | 25 | -13
COC(=O)c1ccc(CSc2nc3c(cnn3-c3ccccc3)c(=O)[nH]2)o1 | 4 | 11 | 55* | -16 | -5 | -20
O=C(OCn1ncc(Br)c(Br)c1=O)c1ccccc1Cl | nt | 2 | 35 | -3 | nt | 20
COc1ccc(C(C(=O)NCc2ccccc2)N(Cc2cccnc2)C(=O)c2snc(C(N)=O)c2N)cc1OC (centres undefined) | 4 | -16 | 13 | -9 | 20 | -9
c1ccc(COn2nnc3ccccc32)c(COn2nnc3ccccc32)c1 | 8 | 20 | 44 | 2 | 55* | -3
Cc1ccc(Nc2nc(CSc3nnc(-c4cccnc4)n3-c3ccccc3C)cs2)cc1 | -2 | -6 | 67* | -38 | -45 | 1
Cc1ccc(/C=C2\SC(=S)N(CCC(=O)NNS(=O)(=O)c3ccc(C)cc3)C2=O)cc1 | 2 | -11 | 11 | -11 | 2 | 21*
CCC1(c2ccccc2)NC(=O)N(CC(=O)NC2(C#N)CCCCC2)C1=O (centres undefined) | 1 | 2 | 21 | -14 | -19 | nt
CCCC(c1nnnn1Cc1ccc(F)cc1)N1CCN(C2CCCCC2)CC1 (centres undefined) | 8 | -33 | 17 | -28 | 5 | 33*
COc1ccc(CS(=O)c2nc(C)cc(C)c2S(C)(=O)=O)cc1 (centres undefined) | -1 | -29 | 22 | -4 | 4 | -1
C[C@@H]1COC(=O)[C@H](NC(=O)OCC2c3ccccc3-c3ccccc32)C/C=C\C[C@@H](CC(=O)N(CCO)Cc2ccccc2)C(=O)N1 | nt | -30 | 5 | -24 | nt | nt
C=CCNc1nc(C(=O)OCC(=O)c2ccc(Cl)cc2)cs1 | -1 | -4 | 11 | -12 | 17 | nt
CC(Oc1ccccc1)C(=O)N1CCN=C1SCc1ccccc1F (centres undefined) | 6 | -22 | 28 | 40* | 3 | 11
COc1ccc(NC(=O)N2CCc3cc(OC)c(OC)cc3C2)cc1 | 1 | 1 | 3 | 3 | -6 | -7
O=C(CNC(=O)c1cc(Cl)cc([N+](=O)[O-])c1)OCC(=O)N1CCCCC1 | 0 | -6 | 41* | -17 | 0 | nt
O=C(CSc1nc2[nH]ncc2c(=O)[nH]1)NCc1ccccc1 | -1 | -8 | 7 | -6 | -4 | -3
